From ChEMBL document CHEMBL4043297, “Synthesis and Structure-Activity Relationships of the Novel Antimalarials 5-Pyridinyl-4(1 H)-Pyridones” (J Med Chem, 2018)
One block for each molecule: values may come before it.

Tests used:
[1] = AUC (infinity) in CD1 mouse at 10.36 mg/kg administered via oral gavage by LC-MS/MS method; type: ADME, organism-based; parameters: dose 10.36 mg/kg, route oral, time infinity; details: in vivo
Procedure, shortened: (§1)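 Specific pathogen-free female CD1 (Hsd:ICR) mice, 8 to 10 weeks old. Each compound was given as an intravenous dose and an oral dose at the levels listed. Parameters reported: Vd, clearance, t1/2, Cmax, Tmax, AUC0-t, AUC∞ and %F.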

[2] = Cmax in CD1 mouse at 10.36 mg/kg administered via oral gavage by LC-MS/MS method; type: ADME, organism-based; parameters: dose 10.36 mg/kg, route oral; details: in vivo; procedure, shortened: as §1
[3] = Volume of distribution in CD1 mouse at 0.192 mg/kg, iv as bolus dose by LC-MS/MS method; type: ADME, organism-based; details: in vivo
Procedure, shortened: (§2)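 Specific pathogen-free female CD1 (Hsd:ICR) mice, 8–10 weeks old, housed in the institutional animal facility. Each compound was given intravenously at a low dose and orally at a higher dose. Vd, clearance, t1/2, Cmax, Tmax, AUC0-t, AUC∞ and %F were derived from plasma exposure after each route.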

[4] = Tmax in CD1 mouse at 10.36 mg/kg administered via oral gavage by LC-MS/MS method; type: ADME, organism-based; details: in vivo; procedure, shortened: as §2
serum albumin = serum albumin (Homo sapiens, UniProt P02768); test: Binding affinity to human serum albumin by HPLC method; type: ADME; details: read-out: PB (converted)
[5] = Oral bioavailability in CD1 mouse at 10.36 mg/kg administered via gavage by LC-MS/MS method; type: ADME, organism-based; details: in vivo; procedure, shortened: as §1
[6] = Clearance in CD1 mouse at 0.192 mg/kg, iv as bolus dose by LC-MS/MS method; type: ADME, organism-based; details: in vivo; procedure, shortened: as §1
[7] = Half life in CD1 mouse at 0.192 mg/kg, iv as bolus dose by LC-MS/MS method; type: ADME, organism-based; details: in vivo; procedure, shortened: as §1
[8] = AUC (0 to t) in CD1 mouse at 10.36 mg/kg administered via oral gavage by LC-MS/MS method; type: ADME, organism-based; details: in vivo; procedure, shortened: as §1
Plasmodium falciparum = test: Antimalarial activity against Plasmodium falciparum 3D7A infected in human RBC after 48 hrs by [3H]-hypoxanthine incorporation assay; type: functional
[9] = Tmax in CD1 mouse at 8.3 mg/kg administered via oral gavage by LC-MS/MS method; type: ADME, organism-based; details: in vivo; procedure, shortened: as §2
[10] = Cmax in CD1 mouse at 8.3 mg/kg administered via oral gavage by LC-MS/MS method; type: ADME, organism-based; parameters: dose 8.3 mg/kg, route oral; details: in vivo; procedure, shortened: as §1
[11] = Clearance in CD1 mouse at […], iv as bolus dose by LC-MS/MS method; type: ADME, organism-based; details: in vivo
[12] = Volume of distribution in CD1 mouse at […], iv as bolus dose by LC-MS/MS method; type: ADME, organism-based; details: in vivo
[13] = AUC (0 to t) in CD1 mouse at 8.3 mg/kg administered via oral gavage by LC-MS/MS method; type: ADME, organism-based; details: in vivo; procedure, shortened: as §1
[14] = Half life in CD1 mouse at […], iv as bolus dose by LC-MS/MS method; type: ADME, organism-based; details: in vivo
Plasmodium yoelii = test: Schizontocidal activity against Plasmodium yoelii infected in CD1 mouse administered via oral gavage as qd for 4 days starting 1 hr post infection by YOYO-1 dye-based flow cytometric method; type: functional
Procedure, shortened: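 Blood schizontocidal activity was tested in a modified 4-day suppressive test in mice infected with P. yoelii. Four oral doses were given by gavage over four days.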

[15] = Oral bioavailability in CD1 mouse at 8.3 mg/kg administered via gavage by LC-MS/MS method; type: ADME, organism-based; details: in vivo; procedure, shortened: as §2
[16] = AUC (infinity) in CD1 mouse at 8.3 mg/kg administered via oral gavage by LC-MS/MS method; type: ADME, organism-based; parameters: dose 8.3 mg/kg, route oral, time infinity; details: in vivo; procedure, shortened: as §1
[17] = Cmax in CD1 mouse at 4.42 mg/kg administered via oral gavage by LC-MS/MS method; type: ADME, organism-based; parameters: dose 4.42 mg/kg, route oral; details: in vivo; procedure, shortened: as §1
[18] = Oral bioavailability in CD1 mouse at 4.42 mg/kg administered via gavage by LC-MS/MS method; type: ADME, organism-based; details: in vivo; procedure, shortened: as §2
[19] = AUC (0 to t) in CD1 mouse at 4.42 mg/kg administered via oral gavage by LC-MS/MS method; type: ADME, organism-based; details: in vivo; procedure, shortened: as §1
[20] = Tmax in CD1 mouse at 4.42 mg/kg administered via oral gavage by LC-MS/MS method; type: ADME, organism-based; details: in vivo; procedure, shortened: as §2
[21] = AUC (infinity) in CD1 mouse at 4.42 mg/kg administered via oral gavage by LC-MS/MS method; type: ADME, organism-based; parameters: dose 4.42 mg/kg, time infinity, route oral; details: in vivo; procedure, shortened: as §1
[22] = Clearance in CD1 mouse at 0.195 mg/kg, iv as bolus dose by LC-MS/MS method; type: ADME, organism-based; details: in vivo; procedure, shortened: as §1
[23] = Oral bioavailability in CD1 mouse at 9.354 mg/kg administered via gavage by LC-MS/MS method; type: ADME, organism-based; details: in vivo; procedure, shortened: as §2
[24] = Tmax in CD1 mouse at 9.354 mg/kg administered via oral gavage by LC-MS/MS method; type: ADME, organism-based; details: in vivo; procedure, shortened: as §2
[25] = Cmax in CD1 mouse at 9.354 mg/kg administered via oral gavage by LC-MS/MS method; type: ADME, organism-based; parameters: dose 9.354 mg/kg, route oral; details: in vivo; procedure, shortened: as §1
[26] = Half life in CD1 mouse at 0.195 mg/kg, iv as bolus dose by LC-MS/MS method; type: ADME, organism-based; details: in vivo; procedure, shortened: as §1
[27] = AUC (infinity) in CD1 mouse at 9.354 mg/kg administered via oral gavage by LC-MS/MS method; type: ADME, organism-based; parameters: dose 9.354 mg/kg, route oral, time infinity; details: in vivo; procedure, shortened: as §1
[28] = AUC (0 to t) in CD1 mouse at 9.354 mg/kg administered via oral gavage by LC-MS/MS method; type: ADME, organism-based; details: in vivo; procedure, shortened: as §1
[29] = Volume of distribution in CD1 mouse at 0.195 mg/kg, iv as bolus dose by LC-MS/MS method; type: ADME, organism-based; details: in vivo; procedure, shortened: as §2

Sequence of serum albumin (P02768 whole entry): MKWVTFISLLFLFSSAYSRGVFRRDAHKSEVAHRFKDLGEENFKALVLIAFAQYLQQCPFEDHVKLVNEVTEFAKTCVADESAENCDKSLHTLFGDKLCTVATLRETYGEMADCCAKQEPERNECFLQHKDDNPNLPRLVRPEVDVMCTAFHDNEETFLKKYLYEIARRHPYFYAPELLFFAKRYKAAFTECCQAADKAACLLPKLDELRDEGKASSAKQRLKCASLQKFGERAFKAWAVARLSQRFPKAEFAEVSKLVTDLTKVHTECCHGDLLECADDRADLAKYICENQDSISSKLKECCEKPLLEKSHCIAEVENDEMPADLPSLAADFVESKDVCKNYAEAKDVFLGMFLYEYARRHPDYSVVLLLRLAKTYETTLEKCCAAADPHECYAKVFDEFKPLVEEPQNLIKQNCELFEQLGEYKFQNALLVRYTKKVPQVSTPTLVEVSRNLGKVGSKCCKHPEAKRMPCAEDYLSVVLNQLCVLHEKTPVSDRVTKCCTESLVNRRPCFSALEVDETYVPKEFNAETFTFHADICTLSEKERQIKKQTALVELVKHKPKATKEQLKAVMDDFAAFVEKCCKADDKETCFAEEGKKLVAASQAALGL

Structure (SMILES): Cc1[nH]c(C)c(-c2ccc(-c3ccccc3F)nc2)c(=O)c1Br
IC50 (Plasmodium falciparum): 0.064 µM

Structure (SMILES): Cc1[nH]c(C)c(-c2ccc(OCc3ccc(OC(F)(F)F)cc3)nc2)c(=O)c1Cl
Tmax [9]: 6 h
Cmax [10]: 300 ng/mL
clearance [11]: 2.74 mL/min/kg
Vd [12]: 1.26 L/kg
AUC(0-t) [13]: 5600 ng·h/mL
half-life [14]: 5.32 h
ED50 (Plasmodium yoelii): 16.3 mg/kg
bioavailability [15]: 11%
fraction unbound (serum albumin): 0.03
AUC(0-inf) [16]: 5600 ng·h/mL
IC50 (Plasmodium falciparum): 0.014 µM

Structure (SMILES): Cc1[nH]c(C)c(-c2ccc(-c3ccc(Cl)cc3)nc2)c(=O)c1Br
IC50 (Plasmodium falciparum): 0.11 µM

Structure (SMILES): Cc1[nH]c(CO)c(-c2ccc(Oc3ccc(OC(F)(F)F)cc3)cc2)c(=O)c1Cl
IC50 (Plasmodium falciparum): 0.005 µM

Structure (SMILES): Cc1[nH]c(C)c(-c2ccc(-c3ccc(C(F)(F)F)cc3)nc2)c(=O)c1Cl
Cmax [17]: 3310 ng/mL
bioavailability [18]: 100%
AUC(0-t) [19]: 101000 ng·h/mL
Tmax [20]: 10 h
ED50 (Plasmodium yoelii): 0.25 mg/kg
fraction unbound (serum albumin): 0.05
AUC(0-inf) [21]: 106000 ng·h/mL
IC50 (Plasmodium falciparum): 0.016 µM

Structure (SMILES): Cc1[nH]c(C)c(-c2ccc(C#Cc3ccc(C(F)(F)F)cc3)nc2)c(=O)c1Br
IC50 (Plasmodium falciparum): 0.058 µM

Structure (SMILES): Cc1[nH]c(C)c(-c2ccc(-c3cccc(C(F)(F)F)c3)nc2)c(=O)c1Cl
clearance [22]: 1.52 mL/min/kg
bioavailability [23]: 38.7%
Tmax [24]: 3 h
Cmax [25]: 2470 ng/mL
half-life [26]: 5.13 h
AUC(0-inf) [27]: 39500 ng·h/mL
AUC(0-t) [28]: 39500 ng·h/mL
ED50 (Plasmodium yoelii): 1.2 mg/kg
fraction unbound (serum albumin): 0.05
Vd [29]: 0.68 L/kg
IC50 (Plasmodium falciparum): 0.04 µM

Structure (SMILES): Cc1[nH]c(C)c(-c2ccc(C#Cc3ccc(C(F)(F)F)cc3)nc2)c(=O)c1Cl
IC50 (Plasmodium falciparum): 0.097 µM

Structure (SMILES): Cc1[nH]c(C)c(-c2ccc(OCc3cc(C(F)(F)F)cc(C(F)(F)F)c3)nc2)c(=O)c1Br
IC50 (Plasmodium falciparum): 0.033 µM

Structure (SMILES): Cc1[nH]c(C)c(-c2ccc(OCc3ccccc3C(F)(F)F)nc2)c(=O)c1Cl
IC50 (Plasmodium falciparum): 0.01 µM

Structure (SMILES): Cc1[nH]c(C)c(-c2ccc(OCc3ccc(F)cc3)nc2)c(=O)c1Br
IC50 (Plasmodium falciparum): 0.01 µM

The remaining molecules from weak to strong by IC50 (Plasmodium falciparum), led by results:

IC50 (Plasmodium falciparum): 0.329 µM
Structure (SMILES): Cc1[nH]c(C)c(-c2ccc(-c3ccc(C#N)cc3)nc2)c(=O)c1Br

IC50 (Plasmodium falciparum): 0.08 µM
Structure (SMILES): Cc1[nH]c(C)c(-c2ccc(OCc3cc(F)cc(F)c3)nc2)c(=O)c1Cl

IC50 (Plasmodium falciparum): 0.044 µM
Structure (SMILES): Cc1[nH]c(C)c(-c2ccc(-c3ccccc3Cl)nc2)c(=O)c1Br

IC50 (Plasmodium falciparum): 0.035 µM
Structure (SMILES): Cc1[nH]c(C)c(-c2ccc(-c3ccccc3OC(F)(F)F)nc2)c(=O)c1Cl

IC50 (Plasmodium falciparum): 0.033 µM
Structure (SMILES): Cc1[nH]c(C)c(-c2ccc(OCc3ccc(F)cc3)nc2)c(=O)c1Cl

IC50 (Plasmodium falciparum): 0.026 µM
Structure (SMILES): Cc1[nH]c(C)c(-c2ccc(-c3ccccc3Cl)nc2)c(=O)c1Cl

AUC(0-inf) [1]: 118000 ng·h/mL
Cmax [2]: 4100 ng/mL
Vd [3]: 0.91 L/kg
Tmax [4]: 10 h
fraction unbound (serum albumin): 0.04
bioavailability [5]: 49.1%
clearance [6]: 0.72 mL/min/kg
half-life [7]: 14.6 h
AUC(0-t) [8]: 109000 ng·h/mL
IC50 (Plasmodium falciparum): 0.02 µM
Structure (SMILES): Cc1[nH]c(C)c(-c2ccc(-c3ccc(OC(F)(F)F)cc3)nc2)c(=O)c1Br

IC50 (Plasmodium falciparum): 0.005 µM
Structure (SMILES): Cc1[nH]c(C)c(-c2ccc(OCc3cccc(C(F)(F)F)c3)nc2)c(=O)c1Cl

IC50 (Plasmodium falciparum): 0.005 µM
Structure (SMILES): Cc1[nH]c(C)c(-c2ccc(CCc3ccc(C(F)(F)F)cc3)nc2)c(=O)c1Cl

IC50 (Plasmodium falciparum): 0.004 µM
Structure (SMILES): Cc1[nH]c(C)c(-c2ccc(OCc3cccc(C(F)(F)F)c3)nc2)c(=O)c1Br
